Results as given in ChEMBL document CHEMBL2150978, “Phosphorodiamidates as a promising new phosphate prodrug motif for antiviral drug discovery: application to anti-HCV agents” (J Med Chem, 2011).

Assays:
[1] = test system: Liver; test: Tmax in Sprague-Dawley rat liver assessed as 2'-C-methyl guanosine triphosphate level at 10 mg/kg, po up to 24 hrs by LC-MS/Ms analysis; format: ADME, organism-based; design: dose 10 mg/kg, route oral; conditions: in vivo
How it was run: (§1)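 Male Sprague-Dawley rats dosed orally by gavage at 10 mg/kg in 95% Capmul MCM/5% Tween 80. Livers collected terminally at eight time points up to 24 h and snap-frozen in liquid nitrogen. Liver 2′-C-methylguanosine triphosphate quantified by LC-MS/MS, linear over 100−4000 ng per gram of tissue (r² ≥ 0.99, ≥85% accuracy, ≤2% CV).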

[2] = test system: Liver; test: Clast in Sprague-Dawley rat liver assessed as 2'-C-methyl guanosine triphosphate level at 10 mg/kg, po up to 24 hrs by LC-MS/Ms analysis; format: ADME, organism-based; design: dose 10 mg/kg, route oral; conditions: in vivo; how it was run: as §1
[3] = test system: Liver; test: AUC (0 to t) in Sprague-Dawley rat liver assessed as 2'-C-methyl guanosine triphosphate level at 10 mg/kg, po up to 24 hrs by LC-MS/Ms analysis; format: ADME, organism-based; design: dose 10 mg/kg, route oral; conditions: in vivo; how it was run: as §1
[4] = test system: Hepatitis C virus; test: Antiviral activity against Hepatitis C virus subtype 1b Con1 infected in human Huh7 cells assessed as inhibition of HCV replicon-encoded Renilla luciferase reporter activity after 72 hrs by HCV replicon assay; format: functional, organism-based, Hepacivirus hominis; conditions: Con1, Huh-7, 72 h
How it was run: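 Huh7 cells stably carrying a bicistronic subgenomic genotype 1b (Con1) replicon with Renilla luciferase reporter, seeded at 2 × 10⁴ cells/well the day before. Four-fold serial dilutions in growth medium, no-drug controls on each plate; 3 days at 37 °C, 5% CO₂. Luciferase reagent 20 min, then luminescence (RLU) read; EC₅₀ derived.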

[5] = test system: Liver; test: Cmax in Sprague-Dawley rat liver assessed as 2'-C-methyl guanosine triphosphate level at 10 mg/kg, po up to 24 hrs by LC-MS/Ms analysis; format: ADME, organism-based; design: dose 10 mg/kg, route oral; conditions: in vivo; how it was run: as §1
[6] = Cytotoxicity against human HuH7 cells after 3 days; format: cell-based, Huh-7
How it was run: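 Huh7 replicon cells seeded at 2 × 10⁴ per well one day before dosing. Four-fold serial dilutions in growth medium, no-drug controls on each plate. Incubated 3 days at 37 °C, 5% CO₂. Viability read by CellTiter-Glo luminescence after 20 min with reagent.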

Row | Structure (SMILES) | Tmax [1] [h] | Clast [2] [ng/g] | AUCt [3] [ng·h/g] | EC50 [4] [nM] | EC90 [4] [nM] | Cmax [5] [ng/g] | CC50 at 72 h [6] [nM]
1 | CCCCOC(=O)[C@H](C)NP(=O)(N[C@@H](C)C(=O)OCCCC)OC[C@H]1O[C@@H](n2cnc3c(OC)nc(N)nc32)[C@](C)(O)[C@@H]1O (mixture of isomers) | 8 | 719.7 | 27671 | 70 | 230 | 1553.3 | > 100000
2 | CCCCCOC(=O)[C@H](C)NP(=O)(N[C@@H](C)C(=O)OCCCCC)OC[C@H]1O[C@@H](n2cnc3c(OC)nc(N)nc32)[C@](C)(O)[C@@H]1O (mixture of isomers) | 8 | 506 | 18600 | 30 | 110 | 1042.3 | 65000
3 | CCC(C)OC(=O)[C@H](C)NP(=O)(N[C@@H](C)C(=O)OC(C)CC)OC[C@H]1O[C@@H](n2cnc3c(OC)nc(N)nc32)[C@](C)(O)[C@@H]1O (mixture of isomers) | 8 | 538.7 | 16252 | 150 | 530 | 907.7 | > 100000
4 | COc1nc(N)nc2c1ncn2[C@@H]1O[C@H](COP(=O)(N[C@@H](C)C(=O)OC2CCCC2)N[C@@H](C)C(=O)OC2CCCC2)[C@@H](O)[C@@]1(C)O (mixture of isomers) | 8 | 610 | 24546 | 60 | 220 | 1523.3 | > 100000
5 | COc1nc(N)nc2c1ncn2[C@@H]1O[C@H](COP(=O)(N[C@@H](C)C(=O)OC2Cc3ccccc3C2)N[C@@H](C)C(=O)OC2Cc3ccccc3C2)[C@@H](O)[C@@]1(C)O (mixture of isomers) | 24 | 632 | 10642 | 580 | 1300 | 632 | 70000
6 | COc1nc(N)nc2c1ncn2[C@@H]1O[C@H](COP(=O)(N[C@H](C(=O)OC2CCCCC2)c2ccccc2)N[C@H](C(=O)OC2CCCCC2)c2ccccc2)[C@@H](O)[C@@]1(C)O (mixture of isomers) | – | – | – | 320 | 1800 | – | 18000
7 | COc1nc(N)nc2c1ncn2[C@@H]1O[C@H](COP(=O)(N[C@H](C(=O)OCC(C)(C)C)c2ccccc2)N[C@H](C(=O)OCC(C)(C)C)c2ccccc2)[C@@H](O)[C@@]1(C)O (mixture of isomers) | – | – | – | 270 | 1500 | – | 24000
8 | COc1nc(N)nc2c1ncn2[C@@H]1O[C@H](COP(=O)(N[C@H](C(=O)N[C@@H](C)C(=O)OCC(C)(C)C)C(C)C)N[C@H](C(=O)N[C@@H](C)C(=O)OCC(C)(C)C)C(C)C)[C@@H](O)[C@@]1(C)O (mixture of isomers) | – | – | – | 540 | 2400 | – | > 100000
9 | COc1nc(N)nc2c1ncn2[C@@H]1O[C@H](COP(=O)(NCCC(=O)OCc2ccccc2)NCCC(=O)OCc2ccccc2)[C@@H](O)[C@@]1(C)O (mixture of isomers) | – | – | – | 3800 | > 10000 | – | > 100000
10 | CCCCNP(=O)(NCCCC)OC[C@H]1O[C@@H](n2cnc3c(OC)nc(N)nc32)[C@](C)(O)[C@@H]1O (mixture of isomers) | – | – | – | 37800 | > 40000 | – | > 100000
11 | COc1nc(N)nc2c1ncn2[C@@H]1O[C@H](COP(=O)(N2CCOCC2)N2CCOCC2)[C@@H](O)[C@@]1(C)O (mixture of isomers) | – | – | – | > 100000 | > 100000 | – | > 100000
12 | COc1nc(N)nc2c1ncn2[C@@H]1O[C@H](COP(=O)(N[C@@H](C)C(=O)OC2CCCCC2)N[C@@H](C)C(=O)OC2CCCC2)[C@@H](O)[C@@]1(C)O (mixture of isomers) | – | – | – | 40 | 160 | – | > 100000
13 | COc1nc(N)nc2c1ncn2[C@@H]1O[C@H](COP(=O)(N[C@@H](C)C(=O)OCc2ccccc2)N[C@@H](C)C(=O)OCC(C)(C)C)[C@@H](O)[C@@]1(C)O (mixture of isomers) | – | – | – | 150 | 400 | – | > 100000
14 | COc1nc(N)nc2c1ncn2[C@@H]1O[C@H](COP(=O)(N[C@@H](C)C(=O)OCC(C)(C)C)N[C@@H](C)C(=O)OC(C)(C)C)[C@@H](O)[C@@]1(C)O (mixture of isomers) | – | – | – | 150 | 570 | – | > 100000
15 | COc1nc(N)nc2c1ncn2[C@@H]1O[C@H](COP(=O)(N[C@@H](C)C(=O)OCC(C)(C)C)N[C@@H](C)C(=O)OC2CCCCC2)[C@@H](O)[C@@]1(C)O (mixture of isomers) | – | – | – | 40 | 150 | – | > 100000
16 | COC(=O)[C@@H]1CCCN1P(=O)(N[C@@H](C)C(=O)OCC(C)(C)C)OC[C@H]1O[C@@H](n2cnc3c(OC)nc(N)nc32)[C@](C)(O)[C@@H]1O (mixture of isomers) | – | – | – | 490 | 2200 | – | > 100000

Row | Structure (SMILES) | Tmax [1] [h] | Clast [2] [ng/g] | AUCt [3] [ng·h/g] | EC50 [4] [nM] | EC90 [4] [nM] | Cmax [5] [ng/g] | CC50 at 72 h [6] [nM]
17 | COC(=O)[C@@H](NP(=O)(N[C@@H](C)C(=O)OCC(C)(C)C)OC[C@H]1O[C@@H](n2cnc3c(OC)nc(N)nc32)[C@](C)(O)[C@@H]1O)C(C)C (mixture of isomers) | – | – | – | 170 | 690 | – | > 100000
18 | CCCCNP(=O)(N[C@@H](C)C(=O)OCc1ccccc1)OC[C@H]1O[C@@H](n2cnc3c(OC)nc(N)nc32)[C@](C)(O)[C@@H]1O (mixture of isomers) | – | – | – | 440 | 1680 | – | > 100000
19 | CCCCNP(=O)(N[C@@H](C)C(=O)OCC(C)(C)C)OC[C@H]1O[C@@H](n2cnc3c(OC)nc(N)nc32)[C@](C)(O)[C@@H]1O (mixture of isomers) | – | – | – | 410 | 1500 | – | > 100000
20 | CCCCCNP(=O)(N[C@@H](C)C(=O)OCC(C)(C)C)OC[C@H]1O[C@@H](n2cnc3c(OC)nc(N)nc32)[C@](C)(O)[C@@H]1O (mixture of isomers) | – | – | – | 110 | 520 | – | > 100000
21 | COc1nc(N)nc2c1ncn2[C@@H]1O[C@H](COP(=O)(NC2CC2)N[C@@H](C)C(=O)OCC(C)(C)C)[C@@H](O)[C@@]1(C)O (mixture of isomers) | – | – | – | 870 | 4700 | – | > 100000
22 | COc1nc(N)nc2c1ncn2[C@@H]1O[C@H](COP(=O)(NCc2ccccc2)N[C@@H](C)C(=O)OCC(C)(C)C)[C@@H](O)[C@@]1(C)O (mixture of isomers) | – | – | – | 430 | 1900 | – | > 100000
23 | COc1nc(N)nc2c1ncn2[C@@H]1O[C@H](COP(=O)(Nc2ccccc2)N[C@@H](C)C(=O)OCC(C)(C)C)[C@@H](O)[C@@]1(C)O (mixture of isomers) | – | – | – | 270 | 820 | – | > 100000
24 | COc1nc(N)nc2c1ncn2[C@@H]1O[C@H](COP(=O)(Nc2cccc3ccccc23)N[C@@H](C)C(=O)OCC(C)(C)C)[C@@H](O)[C@@]1(C)O (mixture of isomers) | – | – | – | 130 | 560 | – | > 100000
25 | CCN(CC)P(=O)(N[C@@H](C)C(=O)OCC(C)(C)C)OC[C@H]1O[C@@H](n2cnc3c(OC)nc(N)nc32)[C@](C)(O)[C@@H]1O (mixture of isomers) | – | – | – | 3700 | > 10000 | – | > 100000
26 | COc1nc(N)nc2c1ncn2[C@@H]1O[C@H](COP(=O)(N[C@@H](C)C(=O)OCC(C)(C)C)N2CCCC2)[C@@H](O)[C@@]1(C)O (mixture of isomers) | – | – | – | 870 | 4000 | – | > 100000
27 | CCOc1nc(N)nc2c1ncn2[C@@H]1O[C@H](COP(=O)(N[C@@H](C)C(=O)OC2CCCCC2)N[C@@H](C)C(=O)OC2CCCCC2)[C@@H](O)[C@@]1(C)O (mixture of isomers) | – | – | – | 50 | 150 | – | 69000
28 | CCOc1nc(N)nc2c1ncn2[C@@H]1O[C@H](COP(=O)(N[C@@H](C)C(=O)OCc2ccccc2)N[C@@H](C)C(=O)OCc2ccccc2)[C@@H](O)[C@@]1(C)O (mixture of isomers) | – | – | – | 290 | 1000 | – | 62000
29 | CCOc1nc(N)nc2c1ncn2[C@@H]1O[C@H](COP(=O)(N[C@@H](C)C(=O)OCC(C)(C)C)N[C@@H](C)C(=O)OCC(C)(C)C)[C@@H](O)[C@@]1(C)O (mixture of isomers) | – | – | – | 40 | 110 | – | 72000
30 | C[C@@]1(O)[C@H](O)[C@@H](CO)O[C@H]1n1cnc2c(=O)[nH]c(N)nc21 [2'-B-METHYL-GUANOSINE] | – | – | – | 2200 | 8300 | – | > 100000
31 | COc1nc(N)nc2c1ncn2[C@@H]1O[C@H](CO)[C@@H](O)[C@@]1(C)O [BETA-2'-C-METHYL-6-O-METHYL GUANOSINE] | – | – | – | 4400 | 19400 | – | > 100000
32 | COc1nc(N)nc2c1ncn2[C@@H]1O[C@H](COP(=O)(N[C@@H](C)C(=O)OCC(C)(C)C)Oc2cccc3ccccc23)[C@@H](O)[C@@]1(C)O (some centres not stated) [BMS-986094] | 8 | 983.3 | 24557 | – | – | 1446.7 | –
